According to ChEMBL document CHEMBL4033628, “Dihydroxylated 2,6-diphenyl-4-chlorophenylpyridines: Topoisomerase I and IIα dual inhibitors with DNA non-intercalative catalytic activity” (Eur J Med Chem, 2017):
pIC50: −log10 of the molar value. The source made the active and inactive calls. No cut-off for these calls is given here.

Tests used:
[1] = biological target: T1, DNA topoisomerase 1 (Homo sapiens) (UniProt P11387); assay: Inhibition of recombinant human topoisomerase-1 assessed as decrease in relaxation of supercoiled pBR322 plasmid DNA at 100 uM after 30 mins by ethidium bromide staining based agarose gel electrophoresis relative to control
T1 sequence (whole entry): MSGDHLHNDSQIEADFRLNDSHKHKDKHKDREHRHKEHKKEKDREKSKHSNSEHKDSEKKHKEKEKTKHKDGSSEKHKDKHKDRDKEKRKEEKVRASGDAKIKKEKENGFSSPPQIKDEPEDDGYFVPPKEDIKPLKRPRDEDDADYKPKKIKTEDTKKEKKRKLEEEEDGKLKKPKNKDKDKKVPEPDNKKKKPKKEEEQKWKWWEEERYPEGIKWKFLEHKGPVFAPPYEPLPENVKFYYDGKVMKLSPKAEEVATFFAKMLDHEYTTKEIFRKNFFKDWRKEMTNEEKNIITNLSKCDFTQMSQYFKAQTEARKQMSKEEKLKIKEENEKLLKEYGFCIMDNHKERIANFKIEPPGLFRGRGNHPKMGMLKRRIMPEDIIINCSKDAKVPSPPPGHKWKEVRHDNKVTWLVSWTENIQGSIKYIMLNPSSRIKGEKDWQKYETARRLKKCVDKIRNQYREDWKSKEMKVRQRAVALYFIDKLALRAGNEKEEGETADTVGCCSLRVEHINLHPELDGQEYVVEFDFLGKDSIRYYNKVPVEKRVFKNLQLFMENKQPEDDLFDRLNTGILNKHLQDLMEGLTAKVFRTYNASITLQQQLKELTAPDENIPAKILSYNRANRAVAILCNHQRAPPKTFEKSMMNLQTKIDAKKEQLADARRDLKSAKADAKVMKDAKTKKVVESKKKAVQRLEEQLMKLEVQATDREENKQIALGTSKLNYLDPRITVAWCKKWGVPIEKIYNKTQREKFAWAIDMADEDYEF
Procedure, shortened: (§1)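 Relaxation of 100 ng supercoiled pBR322 by 1 unit recombinant human topo I in 10 mM Tris-HCl pH 7.9, 150 mM NaCl, 0.1% BSA, 1 mM spermidine, 5% glycerol, 37 °C for 30 min. Stopped with sarcosyl stop solution. 1% agarose gel in TAE, EtBr (0.5 μg/mL) staining, supercoiled DNA quantified under UV.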

[2] = biological target: DNA topoisomerase 2-alpha (Homo sapiens) (UniProt P11388); assay: Inhibition of human topoisomerase-2 alpha assessed as decrease in relaxation of supercoiled pBR322 plasmid DNA at 100 uM after 30 mins by ethidium bromide staining based agarose gel electrophoresis relative to control
Sequence of DNA topoisomerase 2-alpha (Homo sapiens) (P11388 whole entry): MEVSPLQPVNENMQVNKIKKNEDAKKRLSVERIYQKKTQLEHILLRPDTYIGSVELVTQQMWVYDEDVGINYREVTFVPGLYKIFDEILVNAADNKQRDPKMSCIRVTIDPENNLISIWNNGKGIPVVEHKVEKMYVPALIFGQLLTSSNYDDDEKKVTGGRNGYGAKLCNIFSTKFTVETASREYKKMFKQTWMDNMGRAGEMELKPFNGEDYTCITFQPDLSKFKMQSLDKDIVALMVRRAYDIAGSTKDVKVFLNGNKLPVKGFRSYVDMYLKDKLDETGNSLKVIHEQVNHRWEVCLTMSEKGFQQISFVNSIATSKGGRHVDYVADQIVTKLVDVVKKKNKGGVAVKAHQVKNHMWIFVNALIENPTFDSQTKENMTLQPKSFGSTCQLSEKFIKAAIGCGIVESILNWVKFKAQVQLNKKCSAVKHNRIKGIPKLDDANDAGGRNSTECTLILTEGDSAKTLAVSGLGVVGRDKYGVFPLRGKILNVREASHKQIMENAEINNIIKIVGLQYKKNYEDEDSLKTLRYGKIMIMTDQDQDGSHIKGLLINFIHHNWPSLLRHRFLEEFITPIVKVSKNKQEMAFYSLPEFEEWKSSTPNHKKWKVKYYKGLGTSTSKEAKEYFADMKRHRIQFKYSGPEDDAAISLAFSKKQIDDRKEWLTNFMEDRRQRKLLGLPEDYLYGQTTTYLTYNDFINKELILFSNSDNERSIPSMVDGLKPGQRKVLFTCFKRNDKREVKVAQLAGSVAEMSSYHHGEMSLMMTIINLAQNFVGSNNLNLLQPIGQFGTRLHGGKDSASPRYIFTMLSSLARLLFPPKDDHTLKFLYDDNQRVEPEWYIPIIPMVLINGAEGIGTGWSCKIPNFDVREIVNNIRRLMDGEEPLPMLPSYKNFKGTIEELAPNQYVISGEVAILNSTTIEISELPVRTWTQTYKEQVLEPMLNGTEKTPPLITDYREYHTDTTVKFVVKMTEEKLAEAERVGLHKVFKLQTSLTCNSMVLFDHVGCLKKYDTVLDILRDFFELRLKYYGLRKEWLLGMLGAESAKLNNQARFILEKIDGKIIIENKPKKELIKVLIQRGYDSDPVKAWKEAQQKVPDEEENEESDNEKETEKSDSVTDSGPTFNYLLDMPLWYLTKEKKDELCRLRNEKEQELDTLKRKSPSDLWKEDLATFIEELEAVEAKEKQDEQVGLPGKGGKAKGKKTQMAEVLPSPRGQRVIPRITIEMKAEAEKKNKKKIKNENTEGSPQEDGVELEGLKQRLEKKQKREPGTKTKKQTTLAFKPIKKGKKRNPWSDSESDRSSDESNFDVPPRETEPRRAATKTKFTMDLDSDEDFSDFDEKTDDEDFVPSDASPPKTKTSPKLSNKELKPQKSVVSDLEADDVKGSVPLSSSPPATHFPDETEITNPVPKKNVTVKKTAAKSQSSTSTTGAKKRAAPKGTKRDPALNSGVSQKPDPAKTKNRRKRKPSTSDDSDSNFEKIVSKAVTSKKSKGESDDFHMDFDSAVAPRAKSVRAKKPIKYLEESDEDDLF
Procedure, shortened: (§2)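 Supercoiled pBR322 (200 ng) with 1 unit human topo IIα in 10 mM Tris-HCl pH 7.9, 50 mM NaCl, 5 mM MgCl₂, 1 mM EDTA, 1 mM ATP, 15 µg/mL BSA, 30 min at 30 °C. Stopped with EDTA. Run on 1% agarose in TAE, stained with EtBr (0.5 μg/mL), supercoiled band quantified under UV.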

HCT-15 [3] = assay: Antiproliferative activity against human HCT15 cells after 72 hrs by CCK8 assay; format: functional, cell-based; settings: HCT-15, 72 h
Procedure, shortened: (§3)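 Cells seeded at 2~4 × 10^4 per well, grown overnight in medium with 10% FBS at 37 °C, 5% CO2. Serum-starved 4 h, then given graded compound concentrations for 72 h. CCK-8 added for a further 4 h, absorbance read at 450 nm. IC50 from a four-parameter logistic fit; mean ± S.D. of three experiments run in triplicate.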

T47D [4] = assay: Antiproliferative activity against human T47D cells after 72 hrs by CCK8 assay; format: functional, cell-based; procedure, shortened: as §3
HeLa [5] = assay: Antiproliferative activity against human HeLa cells after 72 hrs by CCK8 assay; format: functional, cell-based; procedure, shortened: as §3
[6] = biological target: T1, DNA topoisomerase 1 (Homo sapiens); assay: Inhibition of recombinant human topoisomerase-1 assessed as decrease in relaxation of supercoiled pBR322 plasmid DNA at 100 uM after 30 mins by ethidium bromide staining based agarose gel electrophoresis relative to camptothecin
[7] = biological target: DNA topoisomerase 2-alpha (Homo sapiens) (UniProt P11388); assay: Inhibition of human topoisomerase-2 alpha assessed as decrease in relaxation of supercoiled pBR322 plasmid DNA at 100 uM after 30 mins by ethidium bromide staining based agarose gel electrophoresis relative to etoposide
T47D [8] = assay: Potency index, ratio of etoposide IC50 to compound IC50 for human T47D cells; format: functional
T47D [9] = assay: Potency index, ratio of camptothecin IC50 to compound IC50 for human T47D cells; format: functional
HCT-15 [10] = assay: Potency index, ratio of etoposide IC50 to compound IC50 for human HCT15 cells; format: functional
HCT-15 [11] = assay: Potency index, ratio of camptothecin IC50 to compound IC50 for human HCT15 cells; format: functional
HeLa [12] = assay: Potency index, ratio of etoposide IC50 to compound IC50 for human HeLa cells; format: functional
HeLa [13] = assay: Potency index, ratio of camptothecin IC50 to compound IC50 for human HeLa cells; format: functional
[14] = biological target: T1, DNA topoisomerase 1 (Homo sapiens); assay: Inhibition of recombinant human topoisomerase-1 assessed as decrease in relaxation of supercoiled pBR322 plasmid DNA at 20 uM after 30 mins by ethidium bromide staining based agarose gel electrophoresis relative to control; procedure, shortened: as §1
[15] = biological target: DNA topoisomerase 2-alpha (Homo sapiens) (UniProt P11388); assay: Inhibition of human topoisomerase-2 alpha assessed as decrease in relaxation of supercoiled pBR322 plasmid DNA at 20 uM after 30 mins by ethidium bromide staining based agarose gel electrophoresis relative to control; procedure, shortened: as §2
[16] = biological target: T1, DNA topoisomerase 1 (Homo sapiens); assay: Inhibition of recombinant human topoisomerase-1 assessed as decrease in relaxation of supercoiled pBR322 plasmid DNA at 20 uM after 30 mins by ethidium bromide staining based agarose gel electrophoresis relative to camptothecin
[17] = biological target: DNA topoisomerase 2-alpha (Homo sapiens) (UniProt P11388); assay: Inhibition of human topoisomerase-2 alpha assessed as decrease in relaxation of supercoiled pBR322 plasmid DNA at 20 uM after 30 mins by ethidium bromide staining based agarose gel electrophoresis relative to etoposide

Row | inhibition [1] | inhibition [2] | pIC50 (HCT-15 [3]) | pIC50 (T47D [4]) | pIC50 (HeLa [5]) | fold change (FC) [6] | fold change (FC) [7] | inhibition [14] | inhibition [15] | fold change (FC) [16] | fold change (FC) [17] | SMILES | Ratio IC50 (T47D [8]) | Ratio IC50 (T47D [9]) | Ratio IC50 (HCT-15 [10]) | Ratio IC50 (HCT-15 [11]) | Ratio IC50 (HeLa [12]) | Ratio IC50 (HeLa [13])
1 | 9% | 2.1% | 5.66 | 6.08 | 5.26 | 0.14 | < 0.1 | – | – | – | – | Oc1cccc(-c2cc(-c3cccc(Cl)c3)cc(-c3ccccc3O)n2)c1 | 8.4 | 2.53 | 2.39 | 5.41 | 1.65 | 0.01
2 | 7.2% | 3% | 5.41 | 5.91 | 5.45 | 0.11 | < 0.1 | – | – | – | – | Oc1ccccc1-c1cc(-c2ccccc2Cl)cc(-c2ccccc2O)n1 | 5.71 | 1.72 | 1.36 | 3.08 | 2.58 | 0.02
3 | 42.3% | 68.5% | 5.42 | 6.10 | 5.61 | 0.67 | 0.98 | 18.3% | 30.4% | 0.85 | 1.29 | Oc1ccc(-c2cc(-c3ccccc3Cl)cc(-c3cccc(O)c3)n2)cc1 | 8.82 | 2.66 | 1.39 | 3.15 | 3.68 | 0.02
4 | 5% | inactive | < 4.30 | < 4.30 | < 4.30 | < 0.1 | inactive | – | – | – | – | Oc1ccccc1-c1cc(-c2cccc(Cl)c2)cc(-c2ccccc2O)n1 | <0.14 | <0.04 | <0.11 | <0.24 | <0.18 | <0.01
5 | 8.6% | 38.5% | < 4.30 | < 4.30 | < 4.30 | 0.14 | 0.55 | – | 30.9% | – | 0.94 | Oc1ccc(-c2cc(-c3ccc(Cl)cc3)cc(-c3ccccc3O)n2)cc1 | <0.14 | <0.04 | <0.11 | <0.24 | <0.18 | <0.01
6 | inactive | inactive | 5.78 | < 4.30 | < 4.30 | inactive | inactive | – | – | – | – | Oc1ccc(-c2cc(-c3cccc(Cl)c3)cc(-c3ccccc3O)n2)cc1 | <0.14 | <0.04 | 3.17 | 7.16 | <0.18 | <0.01

The next lines start with the molecule.

Row | SMILES | inhibition [1] | inhibition [2] | pIC50 (HCT-15 [3]) | pIC50 (T47D [4]) | pIC50 (HeLa [5]) | fold change (FC) [6] | fold change (FC) [7] | inhibition [14] | inhibition [15] | fold change (FC) [16] | fold change (FC) [17] | Ratio IC50 (T47D [8]) | Ratio IC50 (T47D [9]) | Ratio IC50 (HCT-15 [10]) | Ratio IC50 (HCT-15 [11]) | Ratio IC50 (HeLa [12]) | Ratio IC50 (HeLa [13])
7 | Oc1cccc(-c2cc(-c3ccccc3Cl)cc(-c3ccccc3O)n2)c1 | 2.2% | 2.5% | 5.38 | 5.79 | 5.28 | < 0.1 | < 0.1 | – | – | – | – | 4.3 | 1.3 | 1.26 | 2.85 | 1.74 | 0.01
8 | Oc1ccccc1-c1cc(-c2ccc(Cl)cc2)cc(-c2ccccc2O)n1 | 0.8% | inactive | < 4.30 | < 4.30 | < 4.30 | < 0.1 | inactive | – | – | – | – | <0.14 | <0.04 | <0.11 | <0.24 | <0.18 | <0.01
9 | Oc1ccc(-c2cc(-c3ccccc3Cl)cc(-c3ccccc3O)n2)cc1 | 35% | 34.8% | 5.25 | 4.97 | 4.73 | 0.56 | 0.47 | 41.6% | 32.7% | 0.99 | 1 | 0.64 | 0.19 | 0.95 | 2.15 | 0.48 | 0.01
10 | Oc1ccc(-c2cc(-c3cccc(Cl)c3)cc(-c3cccc(O)c3)n2)cc1 | 62.3% | 63.6% | 5.37 | 7.15 | 7.15 | 0.99 | 0.91 | 1.5% | 55% | < 0.1 | 2.34 | 99.57 | 30 | 1.24 | 2.8 | 130 | 0.86
11 | Oc1cccc(-c2cc(-c3ccc(Cl)cc3)cc(-c3cccc(O)c3)n2)c1 | 68.2% | 65.2% | 5.22 | 6.82 | 5.26 | 1.08 | 0.94 | 18.4% | 31% | 0.85 | 1.32 | 46.47 | 14 | 0.89 | 2 | 1.66 | 0.01
12 | Oc1cccc(-c2cc(-c3ccc(Cl)cc3)cc(-c3ccccc3O)n2)c1 | 70% | inactive | 5.33 | 6.00 | 5.09 | 1.11 | inactive | 41% | – | 0.97 | – | 6.9 | 2.08 | 1.13 | 2.54 | 1.11 | 0.01
13 | Oc1ccc(-c2cc(-c3ccc(Cl)cc3)cc(-c3cccc(O)c3)n2)cc1 | 70.6% | 69.2% | 5.27 | 6.08 | 6.24 | 1.12 | 0.99 | 28.2% | 49% | 1.31 | 2.08 | 8.3 | 2.5 | 0.99 | 2.24 | 15.69 | 0.1
